Test results: ChEMBL document CHEMBL4325934, “Discovery of 12-Thiazole Abietanes as Selective Inhibitors of the Human Metabolic Serine Hydrolase hABHD16A” (ACS Med Chem Lett, 2018)
Calls of active or inactive are those of the source. The calls are words filed in the database; no cut-off is given here.

Tests used:
[1] = molecular target: T1, Phosphatidylserine lipase ABHD16A (Homo sapiens, UniProt O95870); test: Reversible inhibition of human ABHD16A expressed in HEK293 cells preincubated for 30 mins followed by 40 fold compound dilution and subsequent 1-LG substrate addition and measured at 30 mins time interval for 120 mins by fluorometric assay; format: cell-based
T1 sequence (O95870 whole entry): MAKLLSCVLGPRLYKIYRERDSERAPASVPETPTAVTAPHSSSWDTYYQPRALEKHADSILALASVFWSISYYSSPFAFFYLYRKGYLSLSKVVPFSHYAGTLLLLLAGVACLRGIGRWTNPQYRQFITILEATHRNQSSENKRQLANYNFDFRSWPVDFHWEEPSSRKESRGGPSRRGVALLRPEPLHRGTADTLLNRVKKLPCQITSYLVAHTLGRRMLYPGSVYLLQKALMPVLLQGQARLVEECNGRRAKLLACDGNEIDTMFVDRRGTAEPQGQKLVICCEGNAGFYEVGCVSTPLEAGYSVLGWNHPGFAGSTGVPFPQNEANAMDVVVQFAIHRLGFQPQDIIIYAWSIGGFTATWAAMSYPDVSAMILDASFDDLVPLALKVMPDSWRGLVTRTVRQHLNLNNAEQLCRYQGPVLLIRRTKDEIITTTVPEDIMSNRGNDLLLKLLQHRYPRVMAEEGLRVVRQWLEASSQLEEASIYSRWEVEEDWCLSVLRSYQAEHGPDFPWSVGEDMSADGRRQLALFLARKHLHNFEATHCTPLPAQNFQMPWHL
How it was run: (§1)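 Reversibility test: hABHD16A-HEK293 lysate treated with inhibitor was rapidly diluted 40-fold before substrate addition. Inhibitor range extended up to 1 mM, and potency was compared with the routine assay (30 min pretreatment, 1-LG hydrolysis, glycerol read-out). Mean ± SD from two independent experiments.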

[2] = molecular target: Acyl-protein thioesterase 2 (Rattus norvegicus) (UniProt Q9QYL8); test: Binding affinity to LYPLA2 in rat cerebellar membranes at 10 uM measured after 1 hr by fluorescence based ABPP analysis; format: cell membranes; conditions: Cerebellum, Membrane
How it was run: (§2)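 Competitive ABPP in rat cerebellar membrane proteome: the proteome was pretreated with inhibitor, then labelled with the TAMRA-FP probe, and loss of band labelling was read by fluorescence. Reversible test inhibitors were used at 20 and 200 µM.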

[3] = molecular target: T2, Phosphatidylserine lipase ABHD16A (Homo sapiens) (UniProt O95870); test: Ratio of IC50 for reversible inhibition of human ABHD16A expressed in HEK293 cells to IC50 for inhibition of human ABHD16A expressed in HEK293 cells; format: cell-based; how it was run: as §1
T2 sequence (whole entry): T1 sequence (O95870 whole entry)

[4] = molecular target: Acyl-protein thioesterase 1 (Rattus norvegicus) (UniProt P70470); test: Binding affinity to LYPLA1 in rat cerebellar membranes at 10 uM measured after 1 hr by fluorescence based ABPP analysis; format: cell membranes; conditions: Cerebellum, Membrane
[5] = molecular target: T3, Phosphatidylserine lipase ABHD16A (Rattus norvegicus) (UniProt Q6MG55); test: Inhibition of TAMRA-FP binding to ABHD16A in rat cerebellar membranes at 10 uM preincubated for 1 hr followed by TAMRA-FP addition measured after 1 hr by fluorescence based ABPP analysis; format: cell membranes; conditions: Cerebellum, Membrane
T3 sequence (whole entry): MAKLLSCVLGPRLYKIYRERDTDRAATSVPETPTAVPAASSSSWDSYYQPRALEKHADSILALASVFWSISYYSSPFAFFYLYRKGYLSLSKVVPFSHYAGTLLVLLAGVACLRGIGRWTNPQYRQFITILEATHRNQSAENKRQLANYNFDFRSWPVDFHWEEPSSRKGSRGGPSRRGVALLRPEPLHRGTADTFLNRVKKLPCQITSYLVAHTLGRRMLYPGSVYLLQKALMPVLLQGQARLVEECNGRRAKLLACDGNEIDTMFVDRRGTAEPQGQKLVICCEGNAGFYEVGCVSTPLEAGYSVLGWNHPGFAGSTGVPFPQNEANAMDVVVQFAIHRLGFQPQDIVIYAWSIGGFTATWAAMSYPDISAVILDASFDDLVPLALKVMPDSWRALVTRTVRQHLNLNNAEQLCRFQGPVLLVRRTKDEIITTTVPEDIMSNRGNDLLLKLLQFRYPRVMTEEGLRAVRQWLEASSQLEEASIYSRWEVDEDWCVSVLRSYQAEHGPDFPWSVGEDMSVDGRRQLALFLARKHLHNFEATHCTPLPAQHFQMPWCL

[6] = molecular target: T2, Phosphatidylserine lipase ABHD16A (Homo sapiens); test: Potency index, ratio of tetrahydrolipstatin IC50 to compound IC50 for inhibition of ABHD16A (unknown origin)
[7] = molecular target: T1, Phosphatidylserine lipase ABHD16A; test: Inhibition of human ABHD16A expressed in HEK293 cells preincubated for 30 mins followed by 1-LG substrate addition and measured after 90 to 120 mins by fluorometric assay; format: cell-based
How it was run: (§3)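 Lysates of HEK293 cells transiently overexpressing human ABHD16A were pretreated 30 min with DMSO (control) or inhibitor, then 1-LG substrate was added (25 µM final), and liberated glycerol was measured. The single-concentration screen was at 10 µM, reported as % control activity (mean ± SD, n=2-3). Dose-responses used four concentrations (0.1-100 µM), duplicate wells, two independent experiments.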

[8] = molecular target: T4, ABHD12 (lysophosphatidylserine lipase) (Homo sapiens, UniProt Q8N2K0); test: Inhibition of human ABHD12 expressed in HEK293 cells assessed as residual activity at 10 uM preincubated for 30 mins followed by 1-AG substrate addition and measured after 90 to 120 mins by fluorometric assay relative to control; format: cell-based; conditions: HEK293 cells that express human ABHD12, probe 1-AG, read-out: Activity
T4 sequence (Q8N2K0 whole entry): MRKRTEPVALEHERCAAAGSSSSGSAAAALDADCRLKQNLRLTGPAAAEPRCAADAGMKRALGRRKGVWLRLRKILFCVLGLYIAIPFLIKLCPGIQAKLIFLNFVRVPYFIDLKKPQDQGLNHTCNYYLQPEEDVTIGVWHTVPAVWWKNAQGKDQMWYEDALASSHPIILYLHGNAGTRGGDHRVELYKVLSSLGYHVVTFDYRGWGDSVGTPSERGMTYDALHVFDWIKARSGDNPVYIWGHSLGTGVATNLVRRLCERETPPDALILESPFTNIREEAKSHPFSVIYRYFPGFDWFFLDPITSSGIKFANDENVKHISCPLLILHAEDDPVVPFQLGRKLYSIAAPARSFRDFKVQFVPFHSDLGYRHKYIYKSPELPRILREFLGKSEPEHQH
How it was run: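 Screened at 10 µM in lysates of HEK293 cells overexpressing human ABHD12, given as remaining hydrolase activity relative to control (mean ± SD, n=2-3).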

[9] = molecular target: T2, Phosphatidylserine lipase ABHD16A (Homo sapiens); test: Inhibition of human ABHD16A expressed in HEK293 cells assessed as residual activity at 10 uM preincubated for 30 mins followed by 1-LG substrate addition and measured after 90 to 120 mins by fluorometric assay relative to control; format: cell-based; how it was run: as §3
[10] = molecular target: T3, Phosphatidylserine lipase ABHD16A (Rattus norvegicus); test: Inhibition of TAMRA-FP binding to ABHD16A in rat cerebellar membranes preincubated for 1 hr followed by TAMRA-FP addition measured after 1 hr by fluorescence based ABPP analysis; format: cell membranes; conditions: Cerebellum, Membrane; how it was run: as §2
[11] = molecular target: T2, Phosphatidylserine lipase ABHD16A (Homo sapiens); test: Inhibition of human ABHD16A expressed in HEK293 cells assessed as residual activity at 100 uM preincubated for 30 mins followed by 1-LG substrate addition and measured after 90 to 120 mins by fluorometric assay relative to control; format: cell-based; how it was run: as §3
[12] = molecular target: T3, Phosphatidylserine lipase ABHD16A (Rattus norvegicus); test: Inhibition of TAMRA-FP binding to ABHD16A in rat cerebellar membranes at 1 uM preincubated for 1 hr followed by TAMRA-FP addition measured after 1 hr by fluorescence based ABPP analysis; format: cell membranes; conditions: Cerebellum, Membrane
How it was run: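 Competitive ABPP on rat cerebellar membrane proteome. Proteome was pretreated with inhibitor, then labeled with the serine hydrolase probe TAMRA-FP. Loss of labeling of the band migrating at ~63 kDa, assigned as ABHD16A, was the read-out.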

[13] = molecular target: T3, Phosphatidylserine lipase ABHD16A (Rattus norvegicus); test: Inhibition of TAMRA-FP binding to ABHD16A in rat cerebellar membranes at 200 uM preincubated for 1 hr followed by TAMRA-FP addition measured after 1 hr by fluorescence based ABPP analysis; format: cell membranes; conditions: Cerebellum, Membrane; how it was run: as §2
[14] = molecular target: T2, Phosphatidylserine lipase ABHD16A (Homo sapiens); test: Inhibition of TAMRA-FP binding to human ABHD16A expressed in HEK293 cells at 20 to 200 uM preincubated for 1 hr followed by TAMRA-FP addition measured after 1 hr by fluorescence based ABPP analysis; format: cell-based

Sequence of Acyl-protein thioesterase 1 (Rattus norvegicus) (P70470 whole entry): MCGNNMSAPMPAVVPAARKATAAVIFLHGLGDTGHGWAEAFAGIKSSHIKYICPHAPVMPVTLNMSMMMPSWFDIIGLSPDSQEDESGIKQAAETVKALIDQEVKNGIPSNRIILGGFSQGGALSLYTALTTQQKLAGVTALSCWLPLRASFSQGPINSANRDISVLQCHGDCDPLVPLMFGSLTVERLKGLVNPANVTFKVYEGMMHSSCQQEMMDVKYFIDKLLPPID
Sequence of Acyl-protein thioesterase 2 (Rattus norvegicus) (Q9QYL8 whole entry): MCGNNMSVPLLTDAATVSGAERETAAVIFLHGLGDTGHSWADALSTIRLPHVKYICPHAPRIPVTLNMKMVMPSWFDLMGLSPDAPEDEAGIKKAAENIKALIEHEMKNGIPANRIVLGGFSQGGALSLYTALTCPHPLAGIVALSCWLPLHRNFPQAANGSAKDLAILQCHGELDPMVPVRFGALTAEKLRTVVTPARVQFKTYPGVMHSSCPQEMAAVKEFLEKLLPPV

CCCCCCCCCC[C@@H]1C(=O)O[C@H]1CCc1ccc(OC)c(OC)c1 [PALMOSTATIN B]
IC50 [1]: 0.057 µM | Activity [2]: Active | Ratio IC50 [3]: 1.8 | Activity [4]: Active | inhibition [5]: Active | Ratio IC50 [6]: 1.7 | IC50 [7]: 0.099 to 0.105 µM

CC(C)c1cc2c(cc1-c1csc(N)n1)[C@@]1(C)CCC[C@@](C)(CO)[C@@H]1CC2
activity at 10 µM [8]: 87.8% | Activity [9]: 74.6%

CCCCCCCCCCCCCC1OC(=O)/C1=C\CCCCC(N)=O (configuration not stated)
Ratio IC50 [6]: 1.3

CC(C)c1cc2c(cc1-c1cscn1)[C@@]1(C)CCC[C@@](C)(C(=O)O)[C@@H]1CC2
activity at 10 µM [8]: 98.4% | Activity [9]: 91.5%

COC(=O)[C@]1(C)CCC[C@]2(C)c3cc(-c4csc(-c5ccccc5Cl)n4)c(C(C)C)cc3CC[C@@H]12
activity at 10 µM [8]: 101% | Activity [9]: 86.6%

COC(=O)[C@]1(C)CCC[C@]2(C)c3cc(-c4csc(C)[n+]4C)c(C(C)C)cc3CC[C@@H]12
activity at 10 µM [8]: 92.8% | Activity [9]: 82.7%

COC(=O)[C@]1(C)CCC[C@]2(C)c3cc(-c4csc(C)n4)c(C(C)C)cc3CC[C@@H]12
activity at 10 µM [8]: 100% | IC50 [1]: 41.1 µM | inhibition [10]: Dose-dependent effect | Activity [9]: 23% | Ratio IC50 [3]: 11.4 | Activity [11]: 12% | IC50 [7]: 3.4 to 3.6 µM

CC(C)c1cc2c(cc1-c1csc(N)n1)[C@@]1(C)CCC[C@@](C)(C(N)=O)[C@@H]1CC2
activity at 10 µM [8]: 96.9% | Activity [9]: 80%

Cc1nc(-c2cc3c(cc2C(C)C)CC[C@H]2[C@](C)(C(=O)O)CCC[C@]32C)cs1
activity at 10 µM [8]: 102% | Activity [9]: 98.4%

CCCCCCCCCCC[C@@H](C[C@@H]1OC(=O)[C@H]1CCCCCC)OC(=O)[C@H](CC(C)C)NC=O
inhibition [5]: Active

CCOC(=O)c1nc(-c2cc3c(cc2C(C)C)CC[C@H]2[C@](C)(C(=O)OC)CCC[C@]32C)cs1
activity at 10 µM [8]: 73.8% | Activity [9]: 48.7%

COC(=O)[C@]1(C)CCC[C@]2(C)c3cc(-c4csc[n+]4C)c(C(C)C)cc3CC[C@@H]12
activity at 10 µM [8]: 91.1% | Activity [9]: 80.1%

COC(=O)[C@]1(C)CCC[C@]2(C)c3cc(-c4cscn4)c(C(C)C)cc3CC[C@@H]12
activity at 10 µM [8]: 91.5% | Activity [9]: 50.3%

CC(C)c1cc2c(cc1-c1cscn1)[C@@]1(C)CCC[C@@](C)(C(=O)OCCO)[C@@H]1CC2
activity at 10 µM [8]: 77.8% | Activity [9]: 62.9%

COC(=O)[C@]1(C)CCC[C@]2(C)c3cc(-c4csc(-c5ccc(Cl)cc5)n4)c(C(C)C)cc3CC[C@@H]12
activity at 10 µM [8]: 96.6% | Activity [9]: 99.3%

Cc1nc(-c2cc3c(cc2C(C)C)CC[C@H]2[C@](C)(CO)CCC[C@]32C)cs1
activity at 10 µM [8]: 98.7% | Activity [9]: 66.3%

COc1nn(-c2ccc(F)cc2)c(=O)o1
Ratio IC50 [6]: 5.3 | inhibition [12]: Active

CC[n+]1c(-c2cc3c(cc2C(C)C)CC[C@H]2[C@](C)(C(=O)OC)CCC[C@]32C)csc1C
activity at 10 µM [8]: 91.1% | Activity [9]: 81.5%

CC(C)c1cc2c(cc1-c1cscn1)[C@@]1(C)CCC[C@@](C)(CO)[C@@H]1CC2
activity at 10 µM [8]: 96.3% | Activity [9]: 65.9%

COC(=O)[C@]1(C)CCC[C@]2(C)c3cc(-c4csc(-c5ccccc5)n4)c(C(C)C)cc3CC[C@@H]12
activity at 10 µM [8]: 89.8% | Activity [9]: 73.8%

CC(C)c1cc2c(cc1-c1cscn1)[C@@]1(C)CCC[C@@](C)(C(N)=O)[C@@H]1CC2
activity at 10 µM [8]: 98.7% | Activity [9]: 82.1%

Cc1nc(-c2cc3c(cc2C(C)C)CC[C@H]2[C@](C)(C(N)=O)CCC[C@]32C)cs1
activity at 10 µM [8]: 99.6% | Activity [9]: 80.6%

COC(=O)[C@]1(C)CCC[C@]2(C)c3cc(-c4csc(N)n4)c(C(C)C)cc3CC[C@@H]12
activity at 10 µM [8]: 103% | Activity [9]: 58.2%

COC(=O)[C@]1(C)CCC[C@]2(C)c3cc(-c4csc(C#N)n4)c(C(C)C)cc3CC[C@@H]12
activity at 10 µM [8]: 94.3% | IC50 [1]: 31.6 µM | inhibition [13]: Active | Activity [9]: 42.8% | Ratio IC50 [3]: 6.4 | inhibition [14]: inactive | Activity [11]: 25% | IC50 [7]: 4.9 to 5.2 µM
